This passage reports IC50 results from ChEMBL document CHEMBL2417367 (Bioorg Med Chem, 2013).

Experiment [1] deals with HT-29. The experiment can be described thus: cells. Conditions: Homo sapiens, HT-29, 72 h.
Experiment [2] has as its system MDA-MB-231. In words: Cytotoxicity against human MDA-MB-231 cells after 72 hrs by MTT assay. The format is functional, cell-based. Conditions: MDA-MB-231, 72 h. Summed up: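 Cells were grown in MEM with 10% FBS. About 4×10^3 cells per well were seeded and incubated 24 h at 37 °C in 5% CO2. Compounds were then added at set final concentrations for 72 h. MTT (final 5 µg/mL) was added for 4 h at 37 °C, and formazan was dissolved in DMSO and read at 492 nm against a 630 nm reference. Each line was tested three times; IC50 is mean ± SD.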
For orientation: Formazan colour is commonly taken as a measure of viable cells.

Experiment [3] deals with A549. The experiment can be described thus: Cytotoxicity against human A549 cells after 72 hrs by MTT assay. The format is functional, cell-based. The following applies: A549, 72 h.
The subject of experiment [4] is MKN-45. The experiment can be described thus: cells. The following applies: Homo sapiens, MKN-45, 72 h.
For experiment [5], the system named is SMMC-7721. In words: cells. The following applies: Homo sapiens, SMMC-7721, 72 h.
Experiment [6] has as its system NCI-H460. The experiment can be described thus: cells. Conditions: Homo sapiens, NCI-H460, 72 h.
The nature of experiment [7]: cells. Conditions: Homo sapiens, U-87 MG, 72 h.

By IC50 is commonly meant the midpoint of a concentration-inhibition curve.

Regarding `COc1cccc(/C=N/NC(=O)Nc2ccc(Oc3ccnc4cc(OCCCN5CCCCC5)c(OC)cc34)c(F)c2)c1`, the IC50 in experiment [1] came out at 330 nM; in experiment [2] it was 1200 nM; in experiment [3] it was 340 nM; in experiment [4], 730 nM.

For `COc1cc2c(Oc3ccc(NC(=O)N/N=C/c4ccc(F)cc4)cc3F)ccnc2cc1OCCCN1CCCCC1`, the IC50 in experiment [1] came out at 130 nM; in experiment [2], 820 nM; in experiment [3], 89 nM; in experiment [5], 330 nM; in experiment [4], 490 nM; in experiment [6], 69 nM.

Consider `COc1cc2c(Oc3ccc(NC(=O)N/N=C/c4ccc(F)cc4)cc3F)ccnc2cc1OCCCN1CCC(C)CC1`, for which the IC50 is 83 nM in experiment [1], 930 nM in experiment [2], 110 nM in experiment [3] and 610 nM in experiment [4].

Regarding `COc1cc2c(Oc3ccc(NC(=O)N/N=C/c4ccccc4)cc3F)ccnc2cc1OCCCN1CCOCC1`, the IC50 in experiment [1] was 200 nM; in experiment [2], 2100 nM; in experiment [3], 350 nM; in experiment [4], 670 nM.

Turning to `COc1cc2c(Oc3ccc(NC(=O)N/N=C/c4cccc([N+](=O)[O-])c4)cc3F)ccnc2cc1OCCCN1CCCCC1`, the IC50 worked out at 320 nM in experiment [1], 1000 nM in experiment [2], 750 nM in experiment [3] and 760 nM in experiment [4].

`COc1cc2c(Oc3ccc(NC(=O)N/N=C/c4c(C)cc(C)cc4C)cc3F)ccnc2cc1OCCCN1CCCCC1`: the IC50 came out at 700 nM in experiment [1], 1100 nM in experiment [2], 1900 nM in experiment [3] and 650 nM in experiment [4].

With `COc1cc2c(Oc3ccc(NC(=O)N/N=C/c4ccc(OC(F)(F)F)cc4)cc3F)ccnc2cc1OCCCN1CCOCC1`, the IC50 came out at 1400 nM in experiment [1], 1800 nM in experiment [2], 880 nM in experiment [3] and 1200 nM in experiment [4].

Consider `COc1cc2c(Oc3ccc(NC(=O)N/N=C/c4ccccc4F)cc3F)ccnc2cc1OCCCN1CCC(C)CC1`, for which the IC50 in experiment [1] amounted to 180 nM; in experiment [2], 880 nM; in experiment [3] it was 220 nM; in experiment [4] it was 490 nM.

Consider `COc1cc2c(Oc3ccc(NC(=O)N/N=C/c4ccc[nH]4)cc3F)ccnc2cc1OCCCN1CCCCC1`, for which the IC50 was determined as 440 nM in experiment [1], 1000 nM in experiment [2], 540 nM in experiment [3] and 930 nM in experiment [4].

As to `COc1cc2c(Oc3ccc(NC(=O)N/N=C/c4ccc(F)cc4F)cc3F)ccnc2cc1OCCCN1CCCCC1`, the IC50 in experiment [1] turned out to be 190 nM; in experiment [2], 850 nM; in experiment [3], 78 nM; in experiment [5] it was 300 nM; in experiment [4], 560 nM; in experiment [7], 18 nM. The compound further returned an IC50 in experiment [6] of 77 nM.

With `COc1cc2c(Oc3ccc(NC(=O)N/N=C/c4ccc(Cl)cc4)cc3F)ccnc2cc1OCCCN1CCOCC1`, the IC50 was 160 nM in experiment [1], 1200 nM in experiment [2], 330 nM in experiment [3] and 640 nM in experiment [4].

With `COc1cc2c(Oc3ccc(NC(=S)N/N=C/c4ccc(F)cc4F)cc3F)ccnc2cc1OCCCN1CCCCC1`, the IC50 in experiment [1] was 330 nM; in experiment [2] it was 950 nM; in experiment [3], 190 nM; in experiment [4], 680 nM.

`COc1cc2c(Oc3ccc(NC(=O)N/N=C/c4ccc(F)cc4)cc3F)ccnc2cc1OCCCN1CCOCC1`: the IC50 in experiment [1] was 96 nM; in experiment [2], 1600 nM; in experiment [3], 200 nM; in experiment [4], 560 nM.

Turning to `COc1cc2c(Oc3ccc(NC(=O)N/N=C/c4ccccc4)cc3F)ccnc2cc1OCCCN1CCC(C)CC1`, the IC50 in experiment [1] came out at 240 nM; in experiment [2], 930 nM; in experiment [3] it was 300 nM; in experiment [4], 510 nM.

In the case of `COc1cc2c(Oc3ccc(NC(=O)N/N=C/c4ccccc4)cc3F)ccnc2cc1OCCCN1CCCC1`, the IC50 in experiment [1] was 440 nM; in experiment [2] it was 950 nM; in experiment [3], 420 nM; in experiment [4] it was 770 nM.

In the case of `COc1cc2c(Oc3ccc(NC(=O)N/N=C/c4ccc(F)c(F)c4)cc3F)ccnc2cc1OCCCN1CCCCC1`, the IC50 came to 380 nM in experiment [1], 1300 nM in experiment [2], 270 nM in experiment [3] and 710 nM in experiment [4].

Turning to `COc1cc2c(Oc3ccc(NC(=O)N/N=C/c4ccc(Cl)cc4)cc3F)ccnc2cc1OCCCN1CCCC1`, the IC50 in experiment [1] came to 180 nM; in experiment [2], 1300 nM; in experiment [3], 410 nM; in experiment [4], 610 nM.

For the compound `COc1cc2c(Oc3ccc(NC(=O)N/N=C/c4ccccc4C(F)(F)F)cc3F)ccnc2cc1OCCCN1CCCCC1`, the IC50 in experiment [1] turned out to be 160 nM; in experiment [2], 730 nM; in experiment [3] it was 130 nM; in experiment [4], 590 nM.

For the compound `CC/C(=N\NC(=O)Nc1ccc(Oc2ccnc3cc(OCCCN4CCCCC4)c(OC)cc23)c(F)c1)c1ccccc1`, the 50% inhibitory concentration (IC50) in experiment [1] is 330 nM; in experiment [2], 1100 nM; in experiment [3] it was 290 nM; in experiment [4], 930 nM.

As for `COc1cc2c(Oc3ccc(NC(=O)N/N=C(\C)c4ccccc4)cc3F)ccnc2cc1OCCCN1CCCCC1`, the IC50 in experiment [1] was 200 nM; in experiment [2], 960 nM; in experiment [3], 160 nM; in experiment [4], 640 nM.

For `COc1cc2c(Oc3ccc(NC(=O)N/N=C/C(C)C)cc3F)ccnc2cc1OCCCN1CCCCC1`, the IC50 in experiment [1] turned out to be 1100 nM; in experiment [2], 2700 nM; in experiment [3], 1900 nM; in experiment [4], 2000 nM.

In the case of `COc1cc2c(Oc3ccc(NC(=S)N/N=C/c4ccccc4[N+](=O)[O-])cc3F)ccnc2cc1OCCCN1CCCCC1`, the IC50 in experiment [1] is 140 nM; in experiment [2] it was 830 nM; in experiment [3], 250 nM; in experiment [4] it was 450 nM.

Consider `C=CCc1cccc(/C=N/NC(=O)CN2CCN(Cc3ccccc3)CC2)c1O` [PAC-1], for which the IC50 in experiment [1] turned out to be 830 nM; in experiment [2], 4600 nM; in experiment [4], 820 nM.

Turning to `COc1cc2c(Oc3ccc(NC(=O)N/N=C/c4cccnc4)cc3F)ccnc2cc1OCCCN1CCCCC1`, the IC50 in experiment [1] was 320 nM; in experiment [2], 880 nM; in experiment [3], 460 nM; in experiment [4], 790 nM.

As to `COc1cc2c(Oc3ccc(NC(=O)N/N=C/c4ccc([N+](=O)[O-])cc4)cc3F)ccnc2cc1OCCCN1CCCCC1`, the IC50 in experiment [1] is 370 nM; in experiment [2], 1400 nM; in experiment [3] it was 820 nM; in experiment [4], 890 nM.

For the compound `COc1cc2c(Oc3ccc(NC(=O)N/N=C/c4ccc(C(F)(F)F)cc4)cc3F)ccnc2cc1OCCCN1CCOCC1`, the IC50 in experiment [1] was determined as 1100 nM; in experiment [2] it was 1100 nM; in experiment [3] it was 790 nM; in experiment [4] it was 780 nM.

Regarding `COc1cc2c(Oc3ccc(NC(=O)N/N=C/c4ccccc4)cc3F)ccnc2cc1OCCCN1CCCCC1`, the IC50 in experiment [1] is 180 nM; in experiment [2], 1000 nM; in experiment [3], 160 nM; in experiment [4], 580 nM.

On to `COc1cc2c(Oc3ccc(NC(=S)N/N=C/c4ccco4)cc3F)ccnc2cc1OCCCN1CCCCC1`, for which the IC50 in experiment [1] was 400 nM; in experiment [2], 1100 nM; in experiment [3] it was 470 nM; in experiment [4] it was 880 nM.

Take `COc1cc2c(Oc3ccc(NC(=O)N/N=C/c4ccc(Cl)cc4)cc3F)ccnc2cc1OCCCN1CCCCC1`: the IC50 is 98 nM in experiment [1]; 940 nM in experiment [2]; 220 nM in experiment [3]; 410 nM in experiment [5]; 470 nM in experiment [4]; 24 nM in experiment [7]. Moreover, in experiment [6], the IC50 amounted to 63 nM.

As for `COc1cc2c(Oc3ccc(NC(=O)N/N=C/c4ccccc4C#N)cc3F)ccnc2cc1OCCCN1CCCCC1`, the IC50 in experiment [1] was 260 nM; in experiment [2] it was 610 nM; in experiment [3], 190 nM; in experiment [4], 520 nM.

As for `COc1cc2c(Oc3ccc(NC(=O)N/N=C/c4ccccc4F)cc3F)ccnc2cc1OCCCN1CCCCC1`, the IC50 in experiment [1] is 220 nM; in experiment [2] it was 920 nM; in experiment [3], 130 nM; in experiment [4], 570 nM.

On to `COc1cc2c(Oc3ccc(NC(=O)N/N=C/c4ccccc4[N+](=O)[O-])cc3F)ccnc2cc1OCCCN1CCCCC1`, for which the IC50 in experiment [1] is 150 nM; in experiment [2], 550 nM; in experiment [3], 190 nM; in experiment [4], 480 nM.

For `COc1cc2c(Oc3ccc(NC(=O)N/N=C/c4ccc(Cl)cc4)cc3F)ccnc2cc1OCCCN1CCC(C)CC1`, the IC50 came out at 140 nM in experiment [1], 1200 nM in experiment [2], 170 nM in experiment [3] and 620 nM in experiment [4].

Take `COc1cc2c(Oc3ccc(NC(=O)N/N=C/c4ccco4)cc3F)ccnc2cc1OCCCN1CCCCC1`: the IC50 was 360 nM in experiment [1], 910 nM in experiment [2], 440 nM in experiment [3] and 710 nM in experiment [4].

In the case of `COc1cc2c(Oc3ccc(NC(=O)NNCc4ccc(F)cc4F)cc3F)ccnc2cc1OCCCN1CCC(C)CC1`, the IC50 stood at 660 nM in experiment [1], 1300 nM in experiment [2], 350 nM in experiment [3] and 860 nM in experiment [4].

Turning to `COc1ccc(OC)c(/C=N/NC(=O)Nc2ccc(Oc3ccnc4cc(OCCCN5CCCCC5)c(OC)cc34)c(F)c2)c1`, the concentration for half-maximal inhibition (IC50) in experiment [1] amounted to 590 nM; in experiment [2], 1500 nM; in experiment [3] it was 860 nM; in experiment [4], 860 nM.

`COc1cc2c(Oc3ccc(NC(=O)N/N=C/c4ccc(F)cc4)cc3F)ccnc2cc1OCCCN1CCCC1`: the IC50 in experiment [1] turned out to be 220 nM; in experiment [2], 1300 nM; in experiment [3], 270 nM; in experiment [4] it was 590 nM.
